Source: ChEMBL document CHEMBL4513216, “Probing the Open Global Health Chemical Diversity Library for Multistage-Active Starting Points for Next-Generation Antimalarials” (ACS Infect Dis, 2020)

Experiment: Toxicity liver stage against HepG2, at 10uM
Format: cell-based
Set-up: test concentration 10 uM, cell line HepG2-A16-CD81EGFP
Conditions: human, HepG2-A16-CD81EGFP cells; read-out: INHIBITION
Procedure, shortened: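 Uninfected HepG2-A16-CD81EGFP cells, 3 × 10^3 per well, 1536-well, plated on prespotted compound at 10 μM final, parasite-free screening media added to match infected plates; puromycin 10 μM positive, DMSO 0.5% negative; run in parallel with 48 h PbLuc assay at 37 °C, 5% CO2; viability by CellTiter-Glo luminescence, normalized to controls.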

Compound	cytotoxicity at 10 µM
CC(C)(C)c1coc([C@@H]2COCCN2Cc2cnc3ccccc3c2)n1	10.9%
O=C1CN(C(=O)OCc2ccccc2)CC(O)CN1Cc1ccco1 (stereo unspecified)	-9.92%
COc1ccc2cnn(CC(=O)NCC3CCCO3)c(=O)c2c1OC (stereo unspecified)	4.81%
N#Cc1cccnc1OC1CCN(C(=O)c2cc(C3CC3)on2)CC1	0.253%
COc1ccc(CC(=O)Nc2c(C)nc(N3CCOCC3)nc2C)cc1	5.39%
CCSc1ccccc1C(=O)N1CCC(S(=O)(=O)c2nncn2C)CC1	0.595%
CC(C)Nc1nc2c(c(NC3CC3)n1)CCN(C(=O)C1CCOC1)CC2 (stereo unspecified)	-145%
Cc1occc1C(=O)N1CCCn2cnc(CN3CCCC3=O)c2C1	4.24%
O=C1CCCN1CC1CN(C(=O)N2CCOCC2)Cc2nccn2C1 (stereo unspecified)	-1.05%
CCN(c1ccc(C(=O)NCCN2CCOCC2)cc1)S(=O)(=O)CC	6.89%
Cc1oc(-c2nc(C#N)c(NC(C)C)o2)cc1S(=O)(=O)N1CCCC1	5.61%
CCc1ccccc1NC(=O)CCc1cnn(C)c1	8.66%
CC(C)n1cc(N2CC(C(=O)N3CCN(C)CC3)CC2=O)cn1 (stereo unspecified)	1.44%
CN1CCC2(Cc3ccccc3CN(C(=O)Cc3cccc(Cl)c3)C2)C1 (stereo unspecified)	6.91%
NC(=O)Nc1cccc(F)c1C(=O)NC1CCCC1	-8.64%
Cc1nnc(CN(C)CCc2nc(-c3cccc(Cl)c3)no2)n1C	2.53%
Cc1csc(N2CCN(Cc3ccccn3)CC2)n1	6.14%
O=C(C1CCOC1)N1CCN(CC(F)(F)F)c2ccccc21 (stereo unspecified)	-5.74%
Cc1cc(NC(=O)NC(C)CN2CCN(c3ccccc3)CC2)on1 (stereo unspecified)	11.5%
FC(F)(F)Oc1ccc(CN2CCCC(n3cncn3)C2)cc1 (stereo unspecified)	-14.4%
CC(=O)c1cccc(OC(C)C(=O)Nc2cnn(CCN(C)C)c2)c1 (stereo unspecified)	3.45%

Compound	cytotoxicity at 10 µM
Cc1ccc(C(NC(=O)CN2CCc3cncnc3C2)C2CC2)cc1 (stereo unspecified)	9.31%
FCCOc1cccc(NCc2c[nH]nc2-c2cccnc2)c1	1.14%
COC(=O)c1sc2cccc(F)c2c1CNC(=O)C1CC1	-11.4%
CCc1nc2n(n1)CCCC2Nc1nc(C(C)C)ns1 (stereo unspecified)	3.88%
OCC1CCN(Cc2cc3c(cc2Br)OCCO3)CC1	6.84%
Cc1cccc(C)c1NC(=O)CN(C)C(C)c1nc(C(C)(C)C)no1 (stereo unspecified)	-6.85%
CCCn1nc2c(cc1=O)CN(Cc1nc(C)c3ccccc3n1)CC2	-2.45%
CNC(=O)c1ccc(CNCc2ccc(SC)c(OC)c2)cc1	0.838%
CCN(CC(=O)N(C)C)C(=O)c1cc(-c2cccc(Cl)c2)no1	6.17%
Cn1nc2c(cc1=O)CN(c1ncnc3ccsc13)CC2	9.3%
CCc1cnc(N2CCN(Cc3ccncc3)CC2)s1	40.8%
CC(C)c1nn(C)c(N(C)C)c1CNC1CCN(CC2CC2)CC1	8.96%
CSCC(C)CNC(=O)N1CCSC(C)(C)C1 (stereo unspecified)	0.873%
Cc1ccc2c(c1)OCCCC2NC1CCN(C)CC1 (stereo unspecified)	10.4%
NC(=O)C(NC(=O)c1cc(Br)c[nH]1)c1ccccc1 (stereo unspecified)	0.172%
CC(C)(C)C(C#N)NC(=O)c1ccc(Oc2cccnc2)cc1 (stereo unspecified)	5.21%
CN1Cc2ccccc2CC2(CCN(Cc3nccn3C)CC2)C1=O	7.81%
CCN(C(=O)c1nc2c(s1)CCCN2c1ccc(C)nn1)C(C)C	3.86%
Cn1cc(CN2Cc3cn(C)nc3C(COCC3CC3)C2)cn1 (stereo unspecified)	-69.8%
Cc1nc(CN2C(=O)CC[C@@H]3[C@H]2CCN3C(=O)c2ccno2)cs1	-82.7%
Cn1cccc1C(=O)N1CCc2ncnc(N3CCOCC3)c2CC1	-74.3%

Compound	cytotoxicity at 10 µM
O=C(c1cccs1)N1CC[C@H]2[C@@H]1CCC(=O)N2c1cccnc1	-74.3%
O=C(c1cscn1)N1CCC2(CC1)CN(c1ccccn1)CCO2	-71%
O=C(Cc1ccsc1)N1CCCC(CNS(=O)(=O)Cc2ccccc2)C1 (stereo unspecified)	4.24%
CSCCCN1C(=O)CC[C@H]2CN(Cc3ncc[nH]3)CC[C@H]21	7.4%
CN(Cc1ccc(CCC(C)(C)O)cc1)CC1(CO)CC1	-4.32%
O=C(CC1C=CCC1)N1CCc2ncnc(NCc3ccon3)c2CC1 (stereo unspecified)	22.8%
Cc1cc(C)c(C(=O)N2CCCC(C(=O)CCc3ccccc3)C2)cn1 (stereo unspecified)	-7.12%
Cc1ccsc1CN(CCCC(F)(F)F)Cc1ccccn1	0.107%
COc1ccc(Cn2cc(C(=O)N(C)Cc3ccn[nH]3)nn2)cc1	8.95%
Fc1ccccc1-c1noc2c1CN(CCN1CCOCC1)CC2	0.0119%
O=C(NCCn1cccc1)C1CCCN(C2CCCC2)C1 (stereo unspecified)	0.301%
O=C1CCC2(CCCN(Cc3nnc(C4CC4)o3)C2)CN1CCO (stereo unspecified)	5.14%
CCn1c(CN(C)C)nnc1C1CCN(c2nccc(NC)n2)CC1	7.36%
O=C(NCc1csc(Cc2ccccc2)n1)C1NCCc2[nH]cnc21 (stereo unspecified)	-4.32%
CCCN1CCC(Cc2noc(-c3cccnc3OC)n2)CC1	-11.1%
Cc1ccc(OC2(C(=O)O)CCN(C(=O)CCc3ccco3)CC2)cn1	1.33%
CC(C)(C)c1ccn(C2(C(=O)O)CCN(c3ccnc(N)n3)CC2)n1	3.63%
COc1ccc(N2CCN(C(=O)CCn3nccc3C)C(C)C2)cc1 (stereo unspecified)	14.3%
CC(C)CN1CCN(C)C(CCO)C1 (stereo unspecified)	1.84%
CC(C)CC(=O)N1CCCCC(NC(=O)CCc2cccnc2)C1 (stereo unspecified)	-1.62%
CSc1ncc(CN2CC(Oc3c(C)cccc3C)C2)cn1	10.3%

Compound	cytotoxicity at 10 µM
CN1CCC(Cc2noc(-c3cccc4c3OCC4)n2)CC1	-4.71%
O=C1N(Cc2ccc(F)c(F)c2)CCCC1(O)CNCc1ncc[nH]1 (stereo unspecified)	-4.27%
O=C(CCS(=O)(=O)c1ccccc1)N1CCCC(n2cccn2)C1 (stereo unspecified)	-14.7%
CC(=O)N(Cc1noc(C)n1)C1CCN(Cc2ccncc2Cl)C1 (stereo unspecified)	5.87%
Cc1cc(S(=O)(=O)NCc2cccc(C(=O)N3CCCC3)c2)c(C)s1	3.13%
Cc1nc(CN2CCN(C(=O)c3sccc3C3CC3)CC2)cs1	3.61%
CN(C)CCN1C(=O)CCCC12CCCN(C(=O)c1cc[nH]n1)C2 (stereo unspecified)	-0.225%
CN1CCOCC2(CCCN(C(=O)c3ccccc3F)C2)C1 (stereo unspecified)	-91.4%
O=C(N1CCOCC1)N1C[C@H]2CN(Cc3nccs3)C[C@H]2C1	-80.8%
CCO[C@H]1CO[C@@]2(CCCN(S(=O)(=O)c3cccnc3)C2)C1	-86.2%
Cc1nc(CN2CCCC3(CCN(c4cccnc4)C3=O)C2)cs1 (stereo unspecified)	0.574%
Cc1cnc(N2CCOCC3(CCN(c4ccccn4)C3)C2)nc1 (stereo unspecified)	6.85%
CCN(C)c1ncnc2c1CCN(C(=O)Cc1ccccn1)CC2	-3.26%
c1cnc(N2CCN3C[C@H](Oc4cncnc4)C[C@H]3C2)nc1	7.97%
Cc1ccc(CN2CC[C@@H]3OCCN(S(C)(=O)=O)[C@H]3CC2)s1	3.91%
O=C(CC1CC2(CCN(CC3CC3)CC2)c2ccccc21)NC1CCC1 (stereo unspecified)	-4.63%
CCn1cc2[nH]c(OC)c(CNC(=O)CCC3CCCC3)cc-2c1=O	-3.28%
COc1ccccc1-c1nnc2n1N=C(N)C(C#N)S2 (stereo unspecified)	1.5%
